Results published in ChEMBL document CHEMBL1156597, “Structure-activity relationship of kahalalide F synthetic analogues” (J Med Chem, 2008).

What was measured:
DU-145 = experiment: Cytotoxicity against human DU145 cells after 48 hrs by SRB assay; type: functional, cell-based
Procedure, shortened: (§1)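 Cells grown in RPMI 1640 with 10% FBS and penicillin/streptomycin at 37 °C and 5% CO₂, trypsinized, then seeded at 5 × 10³/well. After 18 h drug-free attachment, samples in DMSO/EtOH/PBS (0.5:0.5:99) were added for 48 h continuous exposure. Cells were fixed with cold TCA (1 h, 4 °C) and stained with SRB (10 min). Tris-solubilized stain read at 490 nm. Triplicate wells, mean ± SD; GI₅₀ derived.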

SK-MEL-28 = experiment: Cytotoxicity against human SK-MEL-28 cells after 48 hrs by SRB assay; type: functional, cell-based; procedure, shortened: as §1
A549 = experiment: Cytotoxicity against human A549 cells after 48 hrs by SRB assay; type: functional, cell-based; conditions: for LC50 / TGI / GI50: Homo sapiens, A549, 48 h; for GI50: read-out: GI50; procedure, shortened: as §1
HT-29 = experiment: Cytotoxicity against human HT29 cells after 48 hrs by SRB assay; type: functional, cell-based; conditions: for CC50 / GI50 / TGI: Homo sapiens, HT-29, 48 h; for CC50: read-out: LC50 (the source's name); procedure, shortened: as §1
[1] = Cytotoxicity against human IGROV cells after 48 hrs by SRB assay; type: functional; conditions: for CC50: read-out: LC50 (the source's name); procedure, shortened: as §1
[2] = Cytotoxicity against human IGROV-ET cells after 48 hrs by SRB assay; type: functional; conditions: for CC50: read-out: LC50 (the source's name); procedure, shortened: as §1
SK-BR-3 = experiment: Cytotoxicity against human SKBR3 cells after 48 hrs by SRB assay; type: functional; conditions: SK-BR-3, 48 h; procedure, shortened: as §1
PANC-1 = experiment: Cytotoxicity against human PANC1 cells after 48 hrs by SRB assay; type: functional; conditions: PANC-1, 48 h; procedure, shortened: as §1
LoVo = experiment: Cytotoxicity against human LoVo cells after 48 hrs by SRB assay; type: functional
HeLa = experiment: Cytotoxicity against human HeLa cells after 48 hrs by SRB assay; type: functional; conditions: read-out: LC50 (the source's name); procedure, shortened: as §1
[3] = Cytotoxicity against human HeLa-APL cells after 48 hrs by SRB assay; type: functional; procedure, shortened: as §1
[4] = read-out: LC50 (the source's name)

SMILES: C/C=C1\NC(=O)[C@H](Cc2ccccc2)NC(=O)[C@@H](C(C)C)NC(=O)[C@@H]([C@H](C)CC)NC(=O)[C@H](NC(=O)[C@H](NC(=O)[C@H](CCCN)NC(=O)[C@H]2CCCN2C(=O)[C@H](NC(=O)[C@@H](NC(=O)[C@@H](NC(=O)[C@H](NC(C)=O)C(C)C)[C@@H](C)O)C(C)C)C(C)C)[C@H](C)CC)[C@H](C)OC(=O)[C@H](C(C)C)NC1=O
- Activity (DU-145): 7.11 ×10⁻⁶ M
- Activity (SK-MEL-28): 7.11 ×10⁻⁶ M
- Activity (A549): 7.11 ×10⁻⁶ M
- Activity (HT-29): 7.11 ×10⁻⁶ M

SMILES: C/C=C1\NC(=O)[C@H](Cc2ccccc2)NC(=O)[C@@H](C(C)C)NC(=O)[C@@H]([C@H](C)CC)NC(=O)[C@H](NC(=O)[C@H](NC(=O)[C@H](CCCN)NC(=O)[C@H]2CCCN2C(=O)[C@H](NC(=O)[C@@H](NC(=O)[C@@H](NC(=O)[C@H](NC(=O)CC(C)(C)C)C(C)C)[C@@H](C)O)C(C)C)C(C)C)[C@H](C)CC)[C@H](C)OC(=O)[C@H](C(C)C)NC1=O
- Activity (DU-145): 3.42 ×10⁻⁷ M
- Activity (SK-MEL-28): 3.42 ×10⁻⁶ M
- Activity (A549): 1.71 ×10⁻⁶ M
- Activity (HT-29): 3.42 ×10⁻⁷ M

SMILES: C/C=C1\NC(=O)[C@H](Cc2ccccc2)NC(=O)[C@@H](C(C)C)NC(=O)[C@@H]([C@H](C)CC)NC(=O)[C@H](NC(=O)[C@H](NC(=O)[C@H](NC(=O)CCCC(C)C)C(C)C)[C@H](C)CC)[C@H](C)OC(=O)[C@H](C(C)C)NC1=O
- LC50 (A549): 14800 nM
- CC50 (HT-29): 40000 nM

SMILES: C/C=C1\NC(=O)[C@H](Cc2ccccc2)NC(=O)[C@@H](C(C)C)NC(=O)[C@@H]([C@H](C)CC)NC(=O)[C@H](NC(=O)[C@H](NC(=O)[C@H](CCCN)NC(=O)[C@H]2CCCN2C(=O)[C@H](NC(=O)[C@@H](NC(=O)[C@@H](NC(=O)[C@H](NC(=O)CCC(C)C)C(C)C)[C@@H](C)O)C(C)C)C(C)C)[C@H](C)CC)[C@H](C)OC(=O)[C@H](C(C)C)NC1=O
- Activity (DU-145): 3.42 ×10⁻⁷ M
- Activity (SK-MEL-28): 3.42 ×10⁻⁶ M
- Activity (A549): 3.42 ×10⁻⁷ M
- Activity (HT-29): 3.42 ×10⁻⁷ M

SMILES: CC[C@@H](C)[C@@H](NC(=O)[C@H](CCCN)NC(=O)[C@H]1CCCN1C(=O)[C@H](NC(=O)[C@@H](NC(=O)[C@@H](NC(=O)[C@H](NC(=O)CCCC(C)C)C(C)C)[C@@H](C)O)C(C)C)C(C)C)C(=O)N[C@H]1C(=O)N[C@H]([C@H](C)CC)C(=O)N[C@H](C(C)C)C(=O)N[C@@H](Cc2ccccc2)C(=O)N[C@H]([C@H](C)O)C(=O)N[C@@H](C(C)C)C(=O)O[C@H]1C
- CC50 (DU-145; Homo sapiens, DU-145, 48 h, read-out: LC50 (the source's name)): 1500 nM
- CC50 [1]: 941 nM
- CC50 [2]: 1030 nM
- TGI (SK-BR-3): 6690 nM
- GI50 (SK-BR-3; read-out: GI50): 6150 nM
- CC50 (SK-BR-3; [4]): 1880 nM
- CC50 (SK-MEL-28; Homo sapiens, SK-MEL-28, 48 h, read-out: LC50 (the source's name)): 2540 nM
- LC50 (A549): 1150 nM
- GI50 (PANC-1): 4880 nM
- TGI (PANC-1): 4580 nM
- CC50 (PANC-1; [4]): 2210 nM
- GI50 (HT-29): 11800 nM
- TGI (HT-29): 10400 nM
- CC50 (HT-29): 5370 nM
- GI50 (LoVo): 3440 nM
- TGI (LoVo): 4230 nM
- CC50 (LoVo; [4]): 4420 nM
- CC50 (HeLa): 1490 nM
- LC50 (concentration giving 50% net cell kill) [3]: 1200 nM

SMILES: C/C=C1\NC(=O)[C@H](Cc2ccccc2)NC(=O)[C@@H](C(C)C)NC(=O)[C@@H]([C@H](C)CC)NC(=O)[C@H](NC(=O)[C@H](NC(=O)[C@H](CCCN)NC(=O)[C@H]2CCCN2C(=O)[C@H](NC(=O)[C@@H](NC(=O)[C@@H](NC(=O)[C@H](NC(=O)/C=C/C=C/C)C(C)C)[C@@H](C)O)C(C)C)C(C)C)[C@H](C)CC)[C@H](C)OC(=O)[C@H](C(C)C)NC1=O
- Activity (DU-145): 6.85 ×10⁻⁶ M
- Activity (SK-MEL-28): 6.85 ×10⁻⁶ M
- Activity (A549): 3.43 ×10⁻⁶ M
- Activity (HT-29): 6.85 ×10⁻⁷ M

SMILES: C/C=C1\NC(=O)[C@H](Cc2ccccc2)NC(=O)[C@@H](C(C)C)NC(=O)[C@@H]([C@H](C)CC)NC(=O)[C@H](NC(=O)[C@H](NC(=O)[C@H](CCCN)NC(=O)[C@H]2CCCN2C(=O)[C@H](NC(=O)[C@@H](NC(=O)[C@@H](NC(=O)[C@H](NC(=O)CCCOC(C)=O)C(C)C)[C@@H](C)O)C(C)C)C(C)C)[C@H](C)CC)[C@H](C)OC(=O)[C@H](C(C)C)NC1=O
- Activity (DU-145): 6.7 ×10⁻⁶ M
- Activity (SK-MEL-28): 6.7 ×10⁻⁶ M
- Activity (A549): 6.7 ×10⁻⁶ M
- Activity (HT-29): 6.7 ×10⁻⁶ M

SMILES: C/C=C1\NC(=O)[C@H](Cc2ccccc2)NC(=O)[C@@H](C(C)C)NC(=O)[C@@H]([C@H](C)CC)NC(=O)[C@H](NC(=O)[C@H](NC(=O)[C@H](CCCN)NC(=O)[C@H]2CCCN2C(=O)[C@H](NC(=O)[C@@H](NC(=O)[C@@H](NC(=O)[C@H](NC(=O)CCCO)C(C)C)[C@@H](C)O)C(C)C)C(C)C)[C@H](C)CC)[C@H](C)OC(=O)[C@H](C(C)C)NC1=O
- Activity (DU-145): 6.89 ×10⁻⁶ M
- Activity (SK-MEL-28): 6.89 ×10⁻⁶ M
- Activity (A549): 6.89 ×10⁻⁶ M
- Activity (HT-29): 6.89 ×10⁻⁶ M

SMILES: C/C=C1\NC(=O)[C@H](Cc2ccccc2)NC(=O)[C@@H](C(C)C)NC(=O)[C@@H]([C@H](C)CC)NC(=O)[C@H](NC(=O)[C@H](NC(=O)[C@H](CCCN)NC(=O)[C@H]2CCCN2C(=O)[C@H](NC(=O)[C@@H](NC(=O)[C@@H](NC(=O)[C@H](NC(=O)CCCOC(=O)CCOC(C)=O)C(C)C)[C@@H](C)O)C(C)C)C(C)C)[C@H](C)CC)[C@H](C)OC(=O)[C@H](C(C)C)NC1=O
- Activity (DU-145): 6.33 ×10⁻⁷ M
- Activity (SK-MEL-28): 6.33 ×10⁻⁷ M
- Activity (A549): 6.33 ×10⁻⁷ M
- Activity (HT-29): 6.33 ×10⁻⁷ M

SMILES: C/C=C1\NC(=O)[C@H](Cc2ccccc2)NC(=O)[C@@H](C(C)C)NC(=O)[C@@H]([C@H](C)CC)NC(=O)[C@H](NC(=O)[C@H](NC(=O)[C@H](CCCN)NC(=O)[C@H]2CCCN2C(=O)[C@H](NC(=O)[C@@H](NC(=O)[C@@H](NC(=O)[C@H](NC(=O)c2ccc(C)cc2)C(C)C)[C@@H](C)O)C(C)C)C(C)C)[C@H](C)CC)[C@H](C)OC(=O)[C@H](C(C)C)NC1=O
- GI50 [1]: 447 nM
- GI50 ([1]; read-out: GI50): 479 nM
- CC50 [1]: 394 nM
- GI50 [2]: 421 nM
- GI50 ([2]; read-out: GI50): 365 nM
- CC50 [2]: 422 nM
- GI50 [3]: 950 nM
- TGI [3]: 898 nM

SMILES: C/C=C1\NC(=O)[C@H](Cc2ccccc2)NC(=O)[C@@H](C(C)C)NC(=O)[C@@H]([C@H](C)CC)NC(=O)[C@H](NC(=O)[C@H](NC(=O)[C@H](NC(=O)[C@@H](NC(=O)[C@@H](NC(=O)[C@H](NC(=O)CCCC(C)C)C(C)C)[C@@H](C)O)C(C)C)C(C)C)[C@H](C)CC)[C@H](C)OC(=O)[C@H](C(C)C)NC1=O
- LC50 (A549): 11300 nM
- TGI (A549): 20800 nM
- GI50 (A549): 23000 nM
- GI50 (HT-29): 9890 nM
- TGI (HT-29): 61600 nM
- CC50 (HT-29): 30600 nM

SMILES: C/C=C1\NC(=O)[C@H](Cc2ccccc2)NC(=O)[C@@H](C(C)C)NC(=O)[C@@H]([C@H](C)CC)NC(=O)[C@H](NC(=O)[C@H](NC(=O)[C@H](CCCN)NC(=O)[C@H]2CCCN2C(=O)[C@H](NC(=O)[C@@H](NC(=O)[C@@H](NC(=O)[C@H](NC(=O)c2ccc3c(c2)OCO3)C(C)C)[C@@H](C)O)C(C)C)C(C)C)[C@H](C)CC)[C@H](C)OC(=O)[C@H](C(C)C)NC1=O
- LC50 (A549): 1330 nM
- TGI (A549): 1040 nM
- GI50 (A549): 640 nM
- GI50 (HT-29): 413 nM
- TGI (HT-29): 514 nM
- CC50 (HT-29): 409 nM

SMILES: C/C=C1\NC(=O)[C@H](Cc2ccccc2)NC(=O)[C@@H](C(C)C)NC(=O)[C@@H]([C@H](C)CC)NC(=O)[C@H](NC(=O)[C@H](NC(=O)[C@H](CCCN)NC(=O)[C@H]2CCCN2C(=O)[C@H](NC(=O)[C@@H](NC(=O)[C@@H](NC(=O)[C@H](NC(=O)[C@H](NC(=O)C(C)C)[C@H](C)CC)C(C)C)[C@@H](C)O)C(C)C)C(C)C)[C@H](C)CC)[C@H](C)OC(=O)[C@H](C(C)C)NC1=O
- Activity (DU-145): 6.46 ×10⁻⁶ M
- Activity (SK-MEL-28): 6.46 ×10⁻⁶ M
- Activity (A549): 6.46 ×10⁻⁶ M
- Activity (HT-29): 6.46 ×10⁻⁶ M

SMILES: C/C=C1\NC(=O)[C@H](Cc2ccccc2)NC(=O)[C@@H](C(C)C)NC(=O)[C@@H]([C@H](C)CC)NC(=O)[C@H](NC(=O)[C@H](NC(=O)[C@H](CCCN)NC(=O)[C@H]2CCCN2C(=O)[C@H](NC(=O)[C@@H](NC(=O)[C@@H](NC(=O)[C@H](NC(=O)CCC)C(C)C)[C@@H](C)O)C(C)C)C(C)C)[C@H](C)CC)[C@H](C)OC(=O)[C@H](C(C)C)NC1=O
- Activity (DU-145): 1.74 ×10⁻⁶ M
- Activity (SK-MEL-28): 3.48 ×10⁻⁶ M
- Activity (A549): 3.48 ×10⁻⁶ M
- Activity (HT-29): 1.74 ×10⁻⁶ M

SMILES: C/C=C1\NC(=O)[C@H](Cc2ccccc2)NC(=O)[C@@H](C(C)C)NC(=O)[C@@H]([C@H](C)CC)NC(=O)[C@H](NC(=O)[C@H](NC(=O)[C@H](CCCN)NC(=O)[C@H]2CCCN2C(=O)[C@H](NC(=O)[C@@H](NC(=O)[C@@H](NC(=O)[C@H](NC(=O)C(F)(F)F)C(C)C)[C@@H](C)O)C(C)C)C(C)C)[C@H](C)CC)[C@H](C)OC(=O)[C@H](C(C)C)NC1=O
- Activity (DU-145): 3.42 ×10⁻⁶ M
- Activity (SK-MEL-28): 6.84 ×10⁻⁶ M
- Activity (A549): 6.84 ×10⁻⁶ M
- Activity (HT-29): 3.42 ×10⁻⁶ M
